Results taken from paper PMC2910176 (Food and chemical toxicology : an international journal …, 2010).

Tests used:
[1] = system: Hs-68; assay: MTT cell viability assay in normal skin fibroblasts Hs-68; assay type: cell-based, human; settings: for inhibition of cell proliferation in human normal skin fibroblasts: 3.125–25 μg/ml; for Concentration producing 50% growth inhibition (IC50): Hs-68 normal skin fibroblasts, 48 hours, MTT
[2] = system: cancer cell lines HepG2, MCF-7 and MDA-MB-231; assay: Anti-proliferative activity in cancer cell lines; assay type: cell-based, human; settings: dose-dependent, three cancer cell lines
[3] = system: human peripheral blood mononuclear cells (PBMC); settings: ref Yadav et al., 2005; cited from earlier work
[4] = system: human peripheral blood mononuclear cells (PBMC); settings: ref Yadav et al., 2005; cited from earlier work; remark: listed apart in the source
[5] = system: HepG2; assay: MTT cell viability assay in HepG2; assay type: cell-based, human; settings: for Concentration producing 50% growth inhibition (IC50): HepG2, 48 hours, MTT
[6] = system: MCF-7; assay: MTT cell viability assay in MCF-7; assay type: cell-based, human; settings: for Concentration producing 50% growth inhibition (IC50): MCF-7, 48 hours, MTT
[7] = system: MDA-MB-231; assay: MTT cell viability assay in MDA-MB-231; assay type: cell-based, human; settings: for Concentration producing 50% growth inhibition (IC50): MDA-MB-231, 48 hours, MTT
[8] = system: human peripheral blood mononuclear cells (PBMC); assay: PBMC proliferation; assay type: cell-based; settings: 72 hours, with polymyxin B; α-turmerone 10 or 15 μg/ml, ar-turmerone 5-15 μg/ml
Outline: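 PHA-activated PBMC (PHA 10 μg/ml final; polymyxin B 10 μg/ml present to bind LPS) were incubated 72 h with test compound at 5, 10 or 15 μg/ml, with matched vehicle. [methyl-3H]-thymidine (0.5 μCi/well) was added for the final 6 h. Cells were harvested onto glass-fibre filters for scintillation counting. Results are % cpm relative to untreated control, mean of 8 donors.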

[9] = system: human peripheral blood mononuclear cells (PBMC); assay: Cytokine production by PBMC; assay type: cell-based; settings: for TNF-α production in PHA-activated PBMC / IFN-γ production in PHA-activated PBMC / IL-2 production in PHA-activated PBMC: 24 hours; for TNF-α production in PHA-activated PBMC: 10 and 15 μg/ml; for IFN-γ production in PHA-activated PBMC / IL-2 production in PHA-activated PBMC: data not shown
Outline: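 PBMC came from buffy coat by Ficoll density separation, with ≥95% trypan-blue viability, at 4 × 10^5/well. Resting or PHA-activated (10 μg/ml final) cells received test compound at 5, 10 or 15 μg/ml, with matched vehicle, for 24 h. Supernatants were recovered by centrifugation (300×g), stored at −80°C and assayed for IL-2, IFN-γ and TNF-α by ELISA. There were 8 donors, four wells each, reported as mean + SD; the statistic was an unpaired t-test versus control.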

[10] = system: MDA-MB-231 cells; assay: Cell cycle analysis; assay type: cell-based, human; settings: MDA-MB-231, after treatment
Outline: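 MDA-MB-231 cells (3 × 10^5/well, 6-well) were plated overnight and then treated with test compound (30–45 μg/ml). They were fixed in 70% v/v ethanol at 4°C overnight and stained with PI (20 μg/ml) plus RNase A (10 μg/ml) for 30 min at 37°C in the dark. Flow cytometry collected 10,000 cells per sample, and cell cycle and apoptotic peaks were modelled; n=3.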

[11] = system: MDA-MB-231 cells; assay: DNA fragmentation assay; assay type: cell-based, human; settings: MDA-MB-231, 24 and 48 hours
Outline: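 MDA-MB-231 cells (1 × 10^6) were attached for 24 h in 100 mm dishes, then given test compound (40–80 μg/ml) or 0.4% v/v ethanol for 24 or 48 h. Lysis was 15 min at 37°C in 200 mM Tris-HCl, 100 mM EDTA, 1% SDS, pH 8.3. RNase A, then proteinase K, each ran 90 min at 56°C, followed by ethanol/sodium acetate precipitation. DNA ran on 1.5% agarose with ethidium bromide beside a 100 bp marker; n=3.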

[12] = system: MDA-MB-231 cells; assay: Annexin V-FITC/PI staining assay; assay type: cell-based, human; settings: MDA-MB-231, 24 hours
Outline: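 MDA-MB-231 cells (3 × 10^5/well) were exposed to test compound at various concentrations for 24 h. They were washed twice in 1X binding buffer, then labelled with annexin-V FITC plus PI for 15 min at room temperature in the dark, and analysed by flow cytometry. Annexin-V+ PI− (lower right quadrant) was taken as early apoptosis. Three independent experiments were run.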

[13] = system: MDA-MB-231 cells; assay: Western blot analysis of apoptosis and proliferation proteins; assay type: cell-based, human; settings: MDA-MB-231, 40 or 60 μg/ml
Outline: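 MDA-MB-231 cells (1 × 10^6) were treated with test compound (40 or 60 μg/ml) or 0.4% v/v ethanol for 24 or 48 h. Lysis used 2% SDS, 10% glycerol, […] Tris-HCl, pH 6.8, on ice, then 95°C for 10 min. Lysates ran on 12% SDS-PAGE onto PVDF and were blocked in 5% milk/TBST. Primaries (overnight) were Bcl-2 and procaspases-3/-8 at 1:100 and cyclin D at 1:200; the β-actin loading control was 1:2000. HRP secondary was used with ECL; three independent experiments.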

Q: For O=C(/C=C/c1ccc(O)cc1)CC(=O)/C=C/c1ccc(O)cc1 [Bisdemethoxycurcumin, bisdemethoxycurcumin], which “inhibition of cell proliferation in human normal skin fibroblasts” value (“inhibition … in human normal skin fibroblasts” for short) [1] is on record?
A: The value was “did not induce any significant inhibition”.

Q: And the “proliferation of cancer cells” value [2]?
A: Its value is “significantly inhibited”.

Q: Which results are given for COc1cc(/C=C/C(=O)CC(=O)/C=C/c2ccc(O)c(OC)c2)ccc1O [Curcumin, curcumin]?
A: proliferation of cancer cells [2]: significantly inhibited; PHA-induced proliferation in PBMC [3]: inhibited; IL-2 production in PBMC (PHA-induced) [4]: inhibited

Q: Which “inhibition … in human normal skin fibroblasts” value [1] does the source give for COc1cc(/C=C/C(O)=C/C(=O)/C=C/c2ccc(O)cc2)ccc1O [Demethoxycurcumin, demethoxycurcumin] here?
A: The value was “did not induce any significant inhibition”.

Q: What about the “proliferation of cancer cells” value [2] of the same molecule?
A: Its value is “significantly inhibited”.

Q: For CC(C)=CC(=O)C[C@H](C)c1ccc(C)cc1 [ar-turmerone], which “Concentration producing 50% growth inhibition (IC50)” value [5] is on record?
A: The value was >100 µg/mL.

Q: And the “Concentration producing 50% growth inhibition (IC50)” value [6]?
A: The value was >100 µg/mL.

Q: And the “Concentration producing 50% growth inhibition (IC50)” value [7]?
A: The value was >100 µg/mL.

Q: What about the “inhibition … in human normal skin fibroblasts” value [1] of the same molecule?
A: Its value is “did not induce any significant inhibition”.

Q: And the “Concentration producing 50% growth inhibition (IC50)” value [1]?
A: The value was >100 µg/mL.

Q: And the “proliferation of PHA-activated PBMC” value [8]?
A: Its value is “significantly stimulate”.

Q: And the “IFN-γ production in resting PBMC” value ([9]; 24 hours, 5, 10 or 15 μg/ml)?
A: The value was “significantly increased”.

Q: What about the “IL-2 production in resting PBMC” value ([9]; 24 hours, 5, 10 or 15 μg/ml) of the same molecule?
A: Its value is “significantly increased”.

Q: And the “TNF-α production in resting PBMC” value ([9]; 24 hours, 5, 10 or 15 μg/ml)?
A: The value was “significantly increased”.

Q: And the “TNF-α production in PHA-activated PBMC” value [9]?
A: The value was “significantly increased”.

Q: What about the “IFN-γ production in PHA-activated PBMC” value [9] of the same molecule?
A: The value was “neither α-turmerone (AL) nor ar-turmerone (AR) further altered”.

Q: What about the “IL-2 production in PHA-activated PBMC” value [9] of the same molecule?
A: The value was “neither α-turmerone (AL) nor ar-turmerone (AR) further altered”.

Q: What does the source list for CC(C)=CC(=O)CC(C)C1C=CC(C)=CC1 (stereo not drawn) [α-turmerone]?
A: inhibition of cell proliferation compared to the control ([5]; HepG2, 50 μg/ml, 48 hours): ~70%; Concentration producing 50% growth inhibition (IC50) [5]: 32.9 µg/mL; inhibition of cell proliferation compared to the control ([6]; MCF-7, 50 μg/ml, 48 hours): ~70%; Concentration producing 50% growth inhibition (IC50) [6]: 41.8 µg/mL; inhibition of cell proliferation compared to the control ([7]; MDA-MB-231, 50 μg/ml, 48 hours): ~70%; Concentration producing 50% growth inhibition (IC50) [7]: 30.2 µg/mL; inhibition of cell proliferation in human normal skin fibroblasts [1]: did not induce any significant inhibition; Concentration producing 50% growth inhibition (IC50) [1]: >100 µg/mL; proliferation of cancer cells [2]: significantly inhibited; cell cycle arrest [10]: no arrest at any phase of the cell cycle; DNA fragmentation [11]: detected; proportion of early apoptosis cells (Annexin V-FITC positive and PI negative) [12]: increased with the concentrations; Bcl-2 expression [13]: slightly down-regulated; cleaved PARP [13]: observed; expression level of pro-caspase-3 [13]: significantly decreased; expression level of pro-caspase-8 [13]: significantly decreased; expression of cyclin D1 [13]: significantly decreased; proteolytic cleavage of pro-caspase-9 (fragments p35 and p37) [13]: observed; proliferation of PHA-activated PBMC [8]: significantly stimulate; TNF-α production in PHA-activated PBMC [9]: significantly increased; IFN-γ production in PHA-activated PBMC [9]: neither α-turmerone (AL) nor ar-turmerone (AR) further altered; IL-2 production in PHA-activated PBMC [9]: neither α-turmerone (AL) nor ar-turmerone (AR) further altered
